Here are results for three compounds from ChEMBL document CHEMBL3797186, “Single Residue Substitutions That Confer Voltage-Gated Sodium Ion Channel Subtype Selectivity in the NaV1.7 Inhibitory Peptide GpTx-1” (J Med Chem, 2016).

Format in all cases: cell-based
Assay [1] has as its target T1, Sodium channel protein type 9 subunit alpha (Homo sapiens, UniProt Q15858). The assay can be described thus: Inhibition of human Nav1.7 expressed in HEK293 cells by whole cell patch clamp electrophysiology method. For orientation: In patch-clamp work, channel activity is measured electrically.
The target in assay [2] is T2, Sodium channel protein type 5 subunit alpha (Homo sapiens, UniProt Q14524). The assay can be described thus: Inhibition of human Nav1.5 expressed in HEK293 cells assessed as inward peak current by ion-works quattro patch clamp electrophysiology method. An outline of the steps: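 Stable HEK293 line expressing human NaV1.5, recorded by population patch clamp on the IonWorks Quattro.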

Assay [3] concerns the target T2, Sodium channel protein type 5 subunit alpha. The assay can be described thus: Inhibition of human Nav1.5 expressed in HEK293 cells by whole cell patch clamp electrophysiology method. An outline of the steps:
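Stable HEK293 line expressing human NaV1.5, recorded on the PatchXpress 7000A. Percent inhibition versus concentration was pooled from at least 10 cells, with two to three points per concentration. The pooled set was fitted with a four-parameter Hill equation to give a single IC50 curve.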

Assay [4] has as its target T1, Sodium channel protein type 9 subunit alpha. The assay can be described thus: Inhibition of human Nav1.7 expressed in HEK293 cells assessed as inward peak current by ion-works quattro patch clamp electrophysiology method.

Positions of bridges follow the written chain, without caps; N, C: chain ends. Residues, ends and D or L forms follow the SMILES beside them.

T1 sequence (Q15858 whole entry): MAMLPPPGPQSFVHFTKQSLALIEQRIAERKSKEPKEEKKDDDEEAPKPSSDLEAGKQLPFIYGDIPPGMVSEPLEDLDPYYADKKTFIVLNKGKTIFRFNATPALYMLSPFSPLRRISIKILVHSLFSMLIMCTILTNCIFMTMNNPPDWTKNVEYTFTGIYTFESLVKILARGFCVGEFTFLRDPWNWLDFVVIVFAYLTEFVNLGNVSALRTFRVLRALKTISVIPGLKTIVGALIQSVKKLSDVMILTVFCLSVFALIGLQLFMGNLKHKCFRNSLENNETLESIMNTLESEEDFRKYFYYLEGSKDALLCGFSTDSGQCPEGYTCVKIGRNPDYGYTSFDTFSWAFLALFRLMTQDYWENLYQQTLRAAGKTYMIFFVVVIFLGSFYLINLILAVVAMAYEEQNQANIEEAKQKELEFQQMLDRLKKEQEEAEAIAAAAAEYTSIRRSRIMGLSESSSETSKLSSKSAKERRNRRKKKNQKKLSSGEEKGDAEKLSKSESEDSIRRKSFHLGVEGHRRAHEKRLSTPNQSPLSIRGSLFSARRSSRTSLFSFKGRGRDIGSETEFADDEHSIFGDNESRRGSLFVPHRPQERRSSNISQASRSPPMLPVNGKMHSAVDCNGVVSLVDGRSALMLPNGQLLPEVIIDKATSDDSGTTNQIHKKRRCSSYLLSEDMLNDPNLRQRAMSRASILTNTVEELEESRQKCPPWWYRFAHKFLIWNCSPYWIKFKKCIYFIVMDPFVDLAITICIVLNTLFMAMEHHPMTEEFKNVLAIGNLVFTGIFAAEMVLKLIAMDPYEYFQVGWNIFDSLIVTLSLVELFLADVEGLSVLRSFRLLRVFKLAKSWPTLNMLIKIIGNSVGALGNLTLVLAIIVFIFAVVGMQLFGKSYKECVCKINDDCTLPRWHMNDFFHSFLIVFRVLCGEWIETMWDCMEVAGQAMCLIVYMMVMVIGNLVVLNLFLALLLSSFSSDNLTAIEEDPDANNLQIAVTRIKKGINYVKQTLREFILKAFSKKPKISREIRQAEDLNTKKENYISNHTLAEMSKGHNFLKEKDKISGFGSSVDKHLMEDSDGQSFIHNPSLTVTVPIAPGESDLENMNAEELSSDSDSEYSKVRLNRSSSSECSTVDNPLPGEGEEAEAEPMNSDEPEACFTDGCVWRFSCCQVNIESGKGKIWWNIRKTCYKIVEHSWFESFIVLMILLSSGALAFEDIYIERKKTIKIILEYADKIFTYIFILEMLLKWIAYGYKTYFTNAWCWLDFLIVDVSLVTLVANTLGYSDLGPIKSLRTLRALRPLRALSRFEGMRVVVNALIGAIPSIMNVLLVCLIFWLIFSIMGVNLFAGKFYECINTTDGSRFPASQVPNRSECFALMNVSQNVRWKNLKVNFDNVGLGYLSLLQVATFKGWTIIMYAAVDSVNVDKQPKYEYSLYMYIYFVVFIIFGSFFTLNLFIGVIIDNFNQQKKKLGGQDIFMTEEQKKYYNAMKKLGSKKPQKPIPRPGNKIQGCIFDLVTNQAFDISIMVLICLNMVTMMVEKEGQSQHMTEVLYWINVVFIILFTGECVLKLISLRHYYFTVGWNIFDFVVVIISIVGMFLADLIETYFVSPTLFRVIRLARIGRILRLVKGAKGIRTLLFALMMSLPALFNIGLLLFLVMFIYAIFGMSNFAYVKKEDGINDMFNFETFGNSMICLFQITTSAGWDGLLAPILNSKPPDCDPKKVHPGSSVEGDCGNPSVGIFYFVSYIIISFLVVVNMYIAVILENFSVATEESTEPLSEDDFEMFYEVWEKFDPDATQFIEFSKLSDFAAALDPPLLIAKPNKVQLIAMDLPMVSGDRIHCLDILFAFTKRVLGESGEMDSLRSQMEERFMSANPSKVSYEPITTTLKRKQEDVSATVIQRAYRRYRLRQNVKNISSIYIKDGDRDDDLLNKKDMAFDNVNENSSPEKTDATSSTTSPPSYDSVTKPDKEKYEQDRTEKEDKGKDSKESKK
T2 sequence (Q14524 whole entry): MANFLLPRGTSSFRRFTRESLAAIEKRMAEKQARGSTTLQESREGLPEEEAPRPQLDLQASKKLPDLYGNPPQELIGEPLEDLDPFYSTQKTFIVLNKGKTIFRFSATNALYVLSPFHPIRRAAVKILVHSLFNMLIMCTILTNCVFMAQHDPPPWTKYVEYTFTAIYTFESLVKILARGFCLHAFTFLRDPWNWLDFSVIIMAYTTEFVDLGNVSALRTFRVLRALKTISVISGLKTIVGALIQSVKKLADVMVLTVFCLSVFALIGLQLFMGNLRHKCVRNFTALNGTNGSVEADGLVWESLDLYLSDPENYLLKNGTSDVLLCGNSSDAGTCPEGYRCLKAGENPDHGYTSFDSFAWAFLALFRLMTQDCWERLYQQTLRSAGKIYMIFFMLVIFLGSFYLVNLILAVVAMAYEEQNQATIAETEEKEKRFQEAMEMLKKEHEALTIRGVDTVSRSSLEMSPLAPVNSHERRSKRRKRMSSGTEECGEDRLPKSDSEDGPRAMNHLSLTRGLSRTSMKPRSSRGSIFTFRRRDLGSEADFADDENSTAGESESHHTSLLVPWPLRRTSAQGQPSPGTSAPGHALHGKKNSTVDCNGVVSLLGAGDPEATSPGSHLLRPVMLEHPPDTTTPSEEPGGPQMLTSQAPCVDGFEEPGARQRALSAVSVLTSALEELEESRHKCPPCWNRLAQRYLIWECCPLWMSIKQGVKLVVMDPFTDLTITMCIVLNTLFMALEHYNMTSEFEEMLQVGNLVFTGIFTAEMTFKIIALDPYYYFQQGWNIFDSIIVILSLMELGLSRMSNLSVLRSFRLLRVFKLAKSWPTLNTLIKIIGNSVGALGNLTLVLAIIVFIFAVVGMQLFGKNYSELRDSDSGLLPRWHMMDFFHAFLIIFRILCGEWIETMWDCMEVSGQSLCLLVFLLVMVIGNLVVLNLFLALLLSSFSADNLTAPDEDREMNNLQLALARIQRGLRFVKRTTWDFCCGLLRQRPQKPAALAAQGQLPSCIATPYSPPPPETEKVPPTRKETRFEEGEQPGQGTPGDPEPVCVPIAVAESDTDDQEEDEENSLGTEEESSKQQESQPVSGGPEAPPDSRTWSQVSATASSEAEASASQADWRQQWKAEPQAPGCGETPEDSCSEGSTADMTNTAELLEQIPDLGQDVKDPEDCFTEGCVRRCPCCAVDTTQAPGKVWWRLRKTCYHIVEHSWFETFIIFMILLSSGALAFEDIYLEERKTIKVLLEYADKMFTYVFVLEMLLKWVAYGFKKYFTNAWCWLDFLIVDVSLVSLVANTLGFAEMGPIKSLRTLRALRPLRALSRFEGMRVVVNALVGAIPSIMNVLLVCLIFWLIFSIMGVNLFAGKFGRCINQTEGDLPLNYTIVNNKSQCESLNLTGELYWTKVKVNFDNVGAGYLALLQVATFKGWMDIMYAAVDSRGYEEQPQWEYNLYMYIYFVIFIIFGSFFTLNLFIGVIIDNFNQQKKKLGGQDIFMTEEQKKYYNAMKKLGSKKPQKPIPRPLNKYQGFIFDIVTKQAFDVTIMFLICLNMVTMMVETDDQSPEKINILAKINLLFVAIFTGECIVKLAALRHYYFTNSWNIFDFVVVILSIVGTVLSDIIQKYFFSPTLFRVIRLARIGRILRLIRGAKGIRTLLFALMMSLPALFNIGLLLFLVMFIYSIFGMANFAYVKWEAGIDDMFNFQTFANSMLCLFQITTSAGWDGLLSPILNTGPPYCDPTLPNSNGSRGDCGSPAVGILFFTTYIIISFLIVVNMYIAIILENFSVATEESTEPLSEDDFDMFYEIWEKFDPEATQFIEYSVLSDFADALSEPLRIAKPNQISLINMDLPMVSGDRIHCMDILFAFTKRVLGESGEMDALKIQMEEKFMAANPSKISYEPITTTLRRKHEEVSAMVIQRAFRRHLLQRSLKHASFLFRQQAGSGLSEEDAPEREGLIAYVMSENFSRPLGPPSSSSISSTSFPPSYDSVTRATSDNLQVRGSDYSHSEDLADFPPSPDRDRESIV

For the compound `CC[C@H](C)[C@@H]1NC(=O)[C@@H]2CSSC[C@@H]3NC(=O)[C@H](C(C)C)NC(=O)[C@H](CC(C)C)NC(=O)[C@H](CC(N)=O)NC(=O)[C@@H]4CCCN4C(=O)[C@H](CCCNC(=N)N)NC(=O)[C@H](CSSC[C@H](N)C(=O)N[C@@H](CC(C)C)C(=O)NCC(=O)N[C@@H](Cc4ccccc4)C(=O)N[C@@H](CCSC)C(=O)N[C@@H](CCCNC(=N)N)C(=O)N[C@@H](CCCCN)C(=O)N2)NC(=O)[C@H](CSSC[C@@H](C(=O)N[C@@H](CCCCN)C(=O)N[C@@H](Cc2ccc(O)cc2)C(=O)N[C@H](C(=O)N[C@@H](Cc2ccccc2)C(N)=O)C(C)C)NC(=O)[C@H](Cc2c[nH]c4ccccc24)NC(=O)[C@H](CCCCN)NC(=O)[C@H](Cc2cnc[nH]2)NC(=O)[C@H]([C@@H](C)O)NC(=O)[C@H](CCCNC(=N)N)NC(=O)[C@H](CO)NC3=O)NC(=O)[C@H](CCCCN)NC(=O)[C@H](CC(=O)O)NC(=O)[C@H](CC(N)=O)NC(=O)[C@H](CC(=O)O)NC(=O)[C@@H]2CCCN2C1=O` (H-CLGFMRKCIPDNDKCCRPNLVCSRTHKWCKYVF-NH2; disulfide 1-16, 8-22, 15-29), the values for the IC50 in assay [1] and in assay [2] were 8 nM and over 5 µM, respectively.
Regarding `CC[C@H](C)[C@@H]1NC(=O)[C@@H]2CSSC[C@@H]3NC(=O)[C@H](C(C)C)NC(=O)[C@H](CC(C)C)NC(=O)[C@H](CC(N)=O)NC(=O)[C@@H]4CCCN4C(=O)[C@H](CCCNC(=N)N)NC(=O)[C@H](CSSC[C@H](NC(=O)[C@@H](N)CC(=O)O)C(=O)N[C@@H](CC(C)C)C(=O)N[C@@H](CCCCN)C(=O)N[C@@H](Cc4ccccc4)C(=O)N[C@@H](CCSC)C(=O)N[C@@H](CCCNC(=N)N)C(=O)N[C@@H](CCCCN)C(=O)N2)NC(=O)[C@H](CSSC[C@@H](C(=O)N[C@@H](CCCCN)C(=O)N[C@@H](Cc2ccc(O)cc2)C(=O)N[C@H](C(=O)N[C@@H](Cc2ccccc2)C(N)=O)C(C)C)NC(=O)[C@H](Cc2c[nH]c4ccccc24)NC(=O)[C@H](CCCCN)NC(=O)[C@H](Cc2cnc[nH]2)NC(=O)[C@H]([C@@H](C)O)NC(=O)[C@H](CCCNC(=N)N)NC(=O)[C@H](CO)NC3=O)NC(=O)[C@H](CCCCN)NC(=O)[C@H](CC(=O)O)NC(=O)[C@H](CC(N)=O)NC(=O)[C@H](CC(=O)O)NC(=O)[C@@H]2CCCN2C1=O` (H-DCLKFMRKCIPDNDKCCRPNLVCSRTHKWCKYVF-NH2; disulfide 2-17, 9-23, 16-30), the IC50 in assay [3] was 10.1 µM; in assay [2] it was over 5 µM; in assay [4] it was 210 nM.
`CC[C@H](C)[C@@H]1NC(=O)[C@@H]2CSSC[C@@H]3NC(=O)[C@H](C(C)C)NC(=O)[C@H](CC(C)C)NC(=O)[C@H](CC(N)=O)NC(=O)[C@@H]4CCCN4C(=O)[C@H](CCCNC(=N)N)NC(=O)[C@H](CSSC[C@H](NC(=O)[C@@H](N)CC(=O)O)C(=O)N[C@@H](CC(C)C)C(=O)N[C@@H](CCCNC(=N)N)C(=O)N[C@@H](Cc4ccccc4)C(=O)N[C@@H](CCSC)C(=O)N[C@@H](CCCNC(=N)N)C(=O)N[C@@H](CCCCN)C(=O)N2)NC(=O)[C@H](CSSC[C@@H](C(=O)N[C@@H](CCCCN)C(=O)N[C@@H](Cc2ccc(O)cc2)C(=O)N[C@H](C(=O)N[C@@H](Cc2ccccc2)C(N)=O)C(C)C)NC(=O)[C@H](Cc2c[nH]c4ccccc24)NC(=O)[C@H](CCCCN)NC(=O)[C@H](Cc2cnc[nH]2)NC(=O)[C@H]([C@@H](C)O)NC(=O)[C@H](CCCNC(=N)N)NC(=O)[C@H](CO)NC3=O)NC(=O)[C@H](CCCCN)NC(=O)[C@H](CC(=O)O)NC(=O)[C@H](CC(N)=O)NC(=O)[C@H](CC(=O)O)NC(=O)[C@@H]2CCCN2C1=O` (H-DCLRFMRKCIPDNDKCCRPNLVCSRTHKWCKYVF-NH2; disulfide 2-17, 9-23, 16-30): the figures for the IC50 in assay [3], in assay [2] and in assay [4] were 4.5 µM, over 5 µM and 230 nM, respectively.

The IC50 is the point on the concentration scale where inhibition reaches its midpoint.
